# From ChEMBL document CHEMBL5357038, “Highly efficient, catalyst-free, one-pot sequential four-component synthesis of novel spiroindolinone-pyrazole scaffolds as anti-Alzheimer agents: in silico study and biological screening” (RSC Med Chem, 2024)
# Activity calls are given as the source filed them. The calls are words filed in the database; no cut-off is given here.
# Key:
# Acetylcholinesterase [1] = target: T1, Acetylcholinesterase (Homo sapiens, UniProt P22303); assay: Inhibition of AChE (unknown origin)
# T1 sequence (P22303 whole entry): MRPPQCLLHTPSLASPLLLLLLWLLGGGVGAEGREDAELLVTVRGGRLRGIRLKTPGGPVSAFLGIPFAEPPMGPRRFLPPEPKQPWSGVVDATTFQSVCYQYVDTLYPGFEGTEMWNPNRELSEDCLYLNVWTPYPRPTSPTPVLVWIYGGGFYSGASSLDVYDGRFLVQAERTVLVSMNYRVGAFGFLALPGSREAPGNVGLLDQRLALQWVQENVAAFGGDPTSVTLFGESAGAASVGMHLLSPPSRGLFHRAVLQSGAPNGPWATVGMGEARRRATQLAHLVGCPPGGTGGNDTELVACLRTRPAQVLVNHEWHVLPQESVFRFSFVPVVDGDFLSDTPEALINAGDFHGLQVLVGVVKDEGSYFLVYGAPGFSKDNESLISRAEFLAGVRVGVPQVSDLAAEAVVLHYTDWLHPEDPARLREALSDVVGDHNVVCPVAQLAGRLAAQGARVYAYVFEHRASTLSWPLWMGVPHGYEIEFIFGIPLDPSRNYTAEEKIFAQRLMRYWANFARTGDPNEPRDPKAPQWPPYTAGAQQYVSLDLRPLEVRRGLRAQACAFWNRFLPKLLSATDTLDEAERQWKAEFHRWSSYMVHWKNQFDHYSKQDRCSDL
# Cholinesterase [2] = target: T2, Cholinesterase (Homo sapiens, UniProt P06276); assay: Inhibition of BuChE (unknown origin)
# T2 sequence (P06276 whole entry): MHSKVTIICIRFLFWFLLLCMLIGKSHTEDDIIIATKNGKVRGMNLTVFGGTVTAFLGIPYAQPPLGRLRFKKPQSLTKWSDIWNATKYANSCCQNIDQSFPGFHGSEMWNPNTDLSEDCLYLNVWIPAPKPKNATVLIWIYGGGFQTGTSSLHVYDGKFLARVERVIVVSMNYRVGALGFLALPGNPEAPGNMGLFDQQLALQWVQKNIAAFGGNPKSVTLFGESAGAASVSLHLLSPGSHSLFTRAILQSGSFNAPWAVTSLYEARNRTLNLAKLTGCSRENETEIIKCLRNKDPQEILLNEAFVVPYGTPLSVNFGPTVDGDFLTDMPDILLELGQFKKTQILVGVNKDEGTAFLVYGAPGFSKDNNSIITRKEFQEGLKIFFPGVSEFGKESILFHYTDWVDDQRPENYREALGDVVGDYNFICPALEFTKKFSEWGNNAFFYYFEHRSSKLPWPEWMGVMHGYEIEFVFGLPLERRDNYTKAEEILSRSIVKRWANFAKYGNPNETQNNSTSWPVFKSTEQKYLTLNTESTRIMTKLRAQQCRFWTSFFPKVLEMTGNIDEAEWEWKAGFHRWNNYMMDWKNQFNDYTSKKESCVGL
# [3] = Cytotoxicity against human MC65 cells assessed as reduction in cell viability; type: functional
# Acetylcholinesterase [4] = target: T1, Acetylcholinesterase; assay: Inhibition of AChE (unknown origin) at 50 uM by Ellman's method relative to control
# Acetylcholinesterase [5] = target: T1, Acetylcholinesterase; assay: Inhibition of AChE (unknown origin) by Ellman's method
# Cholinesterase [6] = target: T2, Cholinesterase; assay: Inhibition of BuChE (unknown origin) at 50 uM by Ellman's method relative to control
# Acetylcholinesterase [7] = target: T1, Acetylcholinesterase; assay: Inhibition of AChE (unknown origin) assessed as inhibition constant
# In short: (§1)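 AChE kinetics run with acetylthiocholine substrate at 0.1–1 mM, with no inhibitor and with several inhibitor concentrations. Lineweaver–Burk double-reciprocal plots (1/V vs 1/[S]) across the inhibitor concentrations assigned the inhibition type and gave Km. Ki was estimated from a secondary plot of the slopes against inhibitor concentration.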
# [8] = Selectivity index, ratio of Ki for inhibition of AChE (unknown origin) to Ki for inhibition of BuChE (unknown origin)
# Cholinesterase [9] = target: T2, Cholinesterase; assay: Inhibition of BuChE (unknown origin) by Ellman's method
# Acetylcholinesterase [10] = target: T1, Acetylcholinesterase; assay: Mixed type inhibition of AChE (unknown origin) assessed as increase in Km at 2 to 12 uM by Lineweaver-burk plot analysis; details: dose 2-12 µM; in short: as §1
# Acetylcholinesterase [11] = target: T1, Acetylcholinesterase; assay: Mixed type inhibition of AChE (unknown origin) assessed as change in Vmax by Lineweaver-burk plot analysis; details: dose 2-12 µM; in short: as §1
# Acetylcholinesterase [12] = target: T1, Acetylcholinesterase; assay: Mixed type inhibition of AChE (unknown origin) assessed as inhibition constant by Lineweaver-burk plot analysis; in short: as §1
# SH-SY5Y [13] = assay: Cytotoxicity against human SH-SY5Y cells assessed as reduction in cell viability at 50 uM by MTT assay; type: functional
# In short: (§2)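 SH-SY5Y cells were grown in DMEM/F12 with 15% FBS, penicillin (100 units per ml) and streptomycin (100 μg ml−1) at 37 °C in humidified 5% CO2/95% air. After treatment, MTT was added at 0.5 mg ml−1 final for a further 2 h. Formazan was dissolved in DMSO and read at 540 nm. Untreated control cells were set as 100% viability.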
# SH-SY5Y [14] = assay: Cytotoxicity against human SH-SY5Y cells assessed as reduction in cell viability at 5 uM by MTT assay; type: functional, cell-based; in short: as §2
# Acetylcholinesterase [15] = target: T1, Acetylcholinesterase; assay: Inhibition of AChE (unknown origin) using acetylthiocholine as substrate incubated for 15 mins by DTNB reagent based Ellman's method
# Cholinesterase [16] = target: T2, Cholinesterase; assay: Inhibition of BuChE (unknown origin) incubated for 15 mins by DTNB reagent based Ellman's method
Compound,inhibition (Acetylcholinesterase [4]),inhibition (Cholinesterase [6]),other results
O=C(Nc1cccc(-c2cc(-c3ccc(Cl)cc3)n[nH]2)c1)c1ccccc1,–,–,IC50 (Acetylcholinesterase [1]): 1.94 µM; IC50 (Cholinesterase [2]): 1170 nM; Activity [3]: 90%
Cc1ccccc1NC1=C([N+](=O)[O-])C2(NN1)C(=O)Nc1ccc([N+](=O)[O-])cc12 (centres undefined),71.6%,38.9%,IC50 (Acetylcholinesterase [5]): 15.5 µM
Cc1cc(Cl)cc2c1N(C)C(=O)/C2=N\NC(=S)Nc1cccc(S(N)(=O)=O)c1,–,–,Ki (Acetylcholinesterase [7]): 520 nM; Ratio Ki [8]: 37.7
COc1ccc(NC2=C([N+](=O)[O-])C3(NN2)C(=O)Nc2ccccc23)cc1 (centres undefined),47.8%,53.4%,IC50 (Cholinesterase [9]): 34.7 µM
O=C1Nc2ccc([N+](=O)[O-])cc2C12NNC(Nc1ccc(Cl)cc1)=C2[N+](=O)[O-] (centres undefined),65.9%,21.8%,IC50 (Acetylcholinesterase [5]): 37.1 µM
Cc1ccc(NC2=C([N+](=O)[O-])C3(NN2)C(=O)Nc2ccccc23)cc1C (centres undefined),29.4%,31.1%,–
Cc1ccccc1NC1=C([N+](=O)[O-])C2(NN1)C(=O)Nc1c(C(F)(F)F)cccc12 (centres undefined),63.1%,37.5%,IC50 (Acetylcholinesterase [5]): 17 µM
O=C1Nc2ccccc2C12NNC(Nc1cccc(Cl)c1)=C2[N+](=O)[O-] (centres undefined),75.5%,13.9%,IC50 (Acetylcholinesterase [5]): 6.02 µM; inhibition (Acetylcholinesterase [10]): Active; inhibition (Acetylcholinesterase [11]): Dose-Dependent Effect; Ki (Acetylcholinesterase [12]): 5.59 µM; Activity (SH-SY5Y [13]): 64.81%; Activity (SH-SY5Y [14]): inactive
NS(=O)(=O)c1cccc(NC(=S)N/N=C2\C(=O)N(Cc3ccccc3)c3ccc([N+](=O)[O-])cc32)c1,–,–,Ki (Acetylcholinesterase [7]): 220 nM
Cc1cc(-c2cc3cc([N+](=O)[O-])ccc3oc2=O)n[nH]1,–,–,IC50 (Acetylcholinesterase [1]): 16.3 µM
CCOP(=O)(OCC)C(NCc1cccs1)c1cn(-c2ccccc2)nc1-c1ccc(Cl)cc1 (centres undefined),–,–,IC50 (Acetylcholinesterase [15]): 17 nM; IC50 (Cholinesterase [16]): 6.33 µM
O=C1Nc2ccccc2C12NNC(Nc1ccc(O)cc1)=C2[N+](=O)[O-] (centres undefined),41%,12.9%,–
O=C1Nc2c(C(F)(F)F)cccc2C12NNC(Nc1cccc(Cl)c1)=C2[N+](=O)[O-] (centres undefined),20.6%,18.8%,–
Cc1ccccc1NC1=C([N+](=O)[O-])C2(NN1)C(=O)Nc1ccc(Br)cc12 (centres undefined),51.8%,34%,IC50 (Acetylcholinesterase [5]): 41.7 µM
Cc1ccccc1NC1=C([N+](=O)[O-])C2(NN1)C(=O)Nc1ccc(Cl)cc12 (centres undefined),21.9%,73.8%,IC50 (Cholinesterase [9]): 9.13 µM
O=C1Nc2ccccc2C12NNC(Nc1ccc(Cl)cc1)=C2[N+](=O)[O-] (centres undefined),13.9%,14.9%,–
COc1ccc(NC2=C([N+](=O)[O-])C3(NN2)C(=O)Nc2ccc(OC)cc23)cc1 (centres undefined),29.7%,inactive,–
COc1ccc(OC)c(NC2=C([N+](=O)[O-])C3(NN2)C(=O)Nc2ccc([N+](=O)[O-])cc23)c1 (centres undefined),55.1%,25.1%,IC50 (Acetylcholinesterase [5]): 42.6 µM
Cc1ccccc1NC1=C([N+](=O)[O-])C2(NN1)C(=O)Nc1ccccc12 (centres undefined),35.4%,60.1%,IC50 (Cholinesterase [9]): 20 µM
O=C1Nc2c(C(F)(F)F)cccc2C12NNC(Nc1cccc3ccccc13)=C2[N+](=O)[O-] (centres undefined),39.1%,inactive,–
COc1ccc2c(c1)C1(NNC(Nc3ccc(C)c(C)c3)=C1[N+](=O)[O-])C(=O)N2 (centres undefined),inactive,52.3%,IC50 (Cholinesterase [9]): 47.3 µM
Cc1ccc(NC2=C([N+](=O)[O-])C3(NN2)C(=O)Nc2ccccc23)cc1 (centres undefined),30.5%,56.5%,IC50 (Cholinesterase [9]): 25.1 µM
